Assay outcomes: PubChem BioAssay, several laboratories
Yeast superoxide – lowers age-related superoxide in aged yeast cells. S. cerevisiae aged cells, superoxide DHE fluorescence; stronger effect = lower value. superoxide response (% of plate mean), % at 10 µM. hit rate 0.18% among 330,000. AID 2690;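 active = superoxide response under a set limit, about three screen SD below normal, cut at about 65% in these data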;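 also: yeast aged for seven days with compound at 30 °C before DHE staining; 100% = average MFI of all compound-treated wells on the plate with controls excluded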
SMARCA2 act – increases SMARCA2 function in MMTV reporter cells; MG213 cells, MMTV-luciferase reporter, dexamethasone, overnight; activation, % at 9.1 µM; hit rate 1% among 370,000; AID 652017; in the data active = activation above about 7.8%;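 also: 0% = vehicle wells and 100% = reference activator wells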
AHR act – human AHR activation. AHR-responsive luciferase reporter cells, luminescence. hit rate 2.5% among 320,000. P35869. activation, % at 5 µM; in the data active = activation above about 47%;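 also: 0% = vehicle wells and 100% = reference agonist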
Target sequence (P35869 whole entry, looked up): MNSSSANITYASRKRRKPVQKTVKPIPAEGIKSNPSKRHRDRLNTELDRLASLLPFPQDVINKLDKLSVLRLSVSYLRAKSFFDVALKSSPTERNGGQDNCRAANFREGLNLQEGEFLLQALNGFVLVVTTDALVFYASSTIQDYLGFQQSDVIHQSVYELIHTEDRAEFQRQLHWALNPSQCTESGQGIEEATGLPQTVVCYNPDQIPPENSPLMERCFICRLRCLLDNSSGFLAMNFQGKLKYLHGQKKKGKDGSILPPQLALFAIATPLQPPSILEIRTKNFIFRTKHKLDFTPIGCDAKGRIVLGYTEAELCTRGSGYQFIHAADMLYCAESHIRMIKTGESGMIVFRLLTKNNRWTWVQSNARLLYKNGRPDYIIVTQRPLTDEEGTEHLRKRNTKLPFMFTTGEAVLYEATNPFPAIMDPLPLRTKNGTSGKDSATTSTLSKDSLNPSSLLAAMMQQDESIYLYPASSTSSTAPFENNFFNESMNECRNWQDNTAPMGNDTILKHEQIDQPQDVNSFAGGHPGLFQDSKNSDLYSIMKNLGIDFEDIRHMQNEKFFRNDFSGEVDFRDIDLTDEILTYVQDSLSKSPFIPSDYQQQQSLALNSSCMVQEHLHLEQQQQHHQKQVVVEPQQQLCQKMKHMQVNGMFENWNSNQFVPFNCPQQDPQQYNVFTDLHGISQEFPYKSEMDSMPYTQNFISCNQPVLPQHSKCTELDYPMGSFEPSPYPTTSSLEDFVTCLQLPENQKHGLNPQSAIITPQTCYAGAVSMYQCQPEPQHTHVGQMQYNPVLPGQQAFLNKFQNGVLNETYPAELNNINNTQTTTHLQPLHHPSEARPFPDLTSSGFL
SR-BI DiI-HDL act – activators of SR-BI mediated HDL lipid uptake | CHO ldlA[mSR-BI] cells, DiI-HDL uptake fluorescence, 3 h; 100 = double the neutral-control signal | activation, % at 12.5 µM | hit rate 0.096% among 320,000 | AID 504775;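 active = mean replicate activation of at least 60% and every replicate at or above 60%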;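 also: 0% = median plate neutral-control signal and 100% = twice that signal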
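System: LDL receptor-deficient CHO ldlA cells overexpressing murine SR-BI | Timing: 3 h uptake period with compound, 37 °C | Medium: HEPES-buffered (25 mM, pH 7.4) F12 plus 0.5% BSA | Dosing: Single-point compound dose | Signal: Bottom-read fluorescence, 550/595 nm | Read-out: Retained DiI signal reflecting DiI-HDL uptake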
SR-BI DiI inh – mouse SR-BI HDL lipid transfer inhibition | Q61009 | ldlA[mSR-BI] CHO cells, DiI-HDL uptake fluorescence, 3 h | inhibition, % at 12.5 µM | hit rate 0.96% among 320,000;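 active = mean replicate inhibition of at least 70% and a set share of replicates each scoring 70 or more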;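 also: 0% = median of neutral control wells and 100% = median of positive control wells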
Hep lipid drop – modulators of hepatic lipid droplet formation | AML12 mouse hepatocytes, oleate lipid droplets, BODIPY imaging | hit rate 0.4% among 240,000 | inhibition, % at 6.5 µM;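 active = lipid droplet intensity inhibited by at least 50%, with more than 500 cells counted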
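Assay system: AML12 hepatocytes (mouse) / Also added: 100 µM oleic acid challenge / Times: overnight treatment with compound plus oleate / Detection: high-content imaging of BODIPY-stained droplets and DAPI nuclei / Evaluation: % inhibition of lipid droplet signal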
SMARCA2 conf – SMARCA2 activation, confirmation screen; shares compounds with SMARCA2 act; MG213 cells, MMTV-luciferase with dexamethasone, luminescence, overnight; MG213 cells expressing E1A, Rb sequestered; DMSO wells 0%, reference activator 100%; hit rate 30% among 3,500; AID 652260; activation, % at 9.1 µM;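 active = activation above its plate's cutoff, the mean activation of tested wells plus 3 SD, cut at about 7.9% in these data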
GAL4-VP16 Luc – activates GAL4-VP16 luciferase, flagging SMARCA2 activator hits; shares compounds with SMARCA2 act; HEK293 GAL4-VP16 pG5luc reporter, luciferase luminescence; scaled: DMSO wells 0%, SAHA wells 100%; hit rate 41% among 3,500; activation, % at 9.1 µM;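 active = activation above the solvent-only control well mean plus 3 SD, averaged across control plates, cut at about 5.2% in these data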
Active calls of the source: *; / = not tested or not shown. Only some compounds are listed: those with a hit (about 4.3% of all), similar ones and a draw of the others.

SMILES	Yeast superoxide	SMARCA2 act	AHR act	SR-BI DiI-HDL act	SR-BI DiI inh	Hep lipid drop	SMARCA2 conf	GAL4-VP16 Luc
OCCN1CN(c2ccccc2)C(=S)N(c2ccccc2)C1	/	-8	/	/	/	/	/	/
COC(=O)[C@]12C[C@H](CC(=O)N3CCN(C(=O)C4CC4)CC3)C(=O)N(Cc3cccc4ccccc34)C1=C[C@H](C(C)C)O[C@@H]2C1CC1	/	-2	/	/	/	/	/	/
CCC1(CC)NC(=O)N(CC(=O)OC(C)C(=O)Nc2ccc(Cl)cn2)C1=O (stereo unspecified)	100	-1	2	4	-4	/	/	/
Cc1ccc(C(=O)OCc2cc(=O)n3ccsc3n2)s1	112	-2	-1	9	-9	/	/	/
N#C/C(=C\C=C\c1ccccc1)c1nc(-c2ccc3c(c2)OCO3)cs1	104	9.8*	18	4	-4	-51	1	-1
O=C(CNc1ccc(Br)cc1)c1ccc(Br)s1	84	9.3*	17	/	/	1	10*	3
Nn1c(SCc2ccccc2)nc2ccccc21	89	12*	3	11	-11	0	8.8*	14*
CCCCn1c(CN(Cc2ccccc2)Cc2ccccc2)nc2c1c(=O)n(C)c(=O)n2C	112	9.8*	3	-1	1	/	0	0
COc1ccc(N)c2c1C(=O)c1ccccc1C2=O	106	8.3*	2	-18	18	0	16*	5
CC(=O)c1cccc(NC(=S)NC(=O)c2ccccc2)c1	93	-1	15	2	-2	-3	/	/
O=C(Nc1cc2nn(-c3ccccc3)nc2cc1Cl)c1ccco1	101	8.8*	47*	/	/	0	21*	11*
COc1ccccc1Oc1ccc2c(c1)C(=O)N(c1ccc(O)cc1)C2=O	111	0	0	-19	19	6	/	/
O=C(Cc1c[nH]c2ccccc12)Nc1ccc(Nc2cccnc2)c(-c2ccc(OC(F)(F)F)cc2)c1	/	-4	/	/	/	/	/	/
c1ccc(CSc2ccc(-c3ccco3)nn2)cc1	87	10*	-6	13	-13	-3	8.3*	8.5*
CCCc1ccc(-c2cc(NC(=O)Cc3c(C)[nH]c4ccccc34)ccc2N(C)c2cccnc2)cc1	/	-6	/	/	/	/	/	/
COc1cc(/C=N/NC(=O)c2ccccn2)cc2c1OCO2	94	17*	36	-5	5	-2	8.5*	8.5*
CCOC(=O)c1cnc2c(N=Nc3ccccc3)c(N)nn2c1N	121	8.3*	31	-6	6	/	11*	12*
O=C(COC(=O)c1ccc(Cl)nc1)c1ccc2c(c1)OCCO2	103	10*	2	11	-11	-3	4	3
COC(=O)C1CN(C2CCCC2)CCS(=O)(=O)N1Cc1ccc(Cl)cc1 (stereo unspecified)	/	-2	/	/	/	/	/	/
Cc1cc(OCC(=O)OCC(=O)NC2CCCC2)ccc1Cl	122	11*	0	11	-11	/	0	2
CC(/C=C/c1ccccc1)=N\NC(=S)NC(C)C	89	6	-1	-17	17	-1	/	/
S=c1nccc(-c2ccc(Cl)cc2)[nH]1	91	8.1*	-2	/	/	-13	-2	3
O=C(CS(=O)c1ccc(C(F)(F)F)cc1[N+](=O)[O-])Oc1ccc(Cl)cc1 (stereo unspecified)	107	11*	9	-1	1	/	14*	0
COC(=O)C1=C(C)N(Cc2ccccc2C(F)(F)F)C(=NCC2CC2)NC1c1cccc(F)c1 (stereo unspecified)	/	1	/	/	/	/	/	/
CCOC(=O)Cc1nn(Cc2ccc(Cl)cc2)c(=O)c2ccccc12	102	8.8*	2	-16	16	-28	-4	1
SMILES	Yeast superoxide	SMARCA2 act	AHR act	SR-BI DiI-HDL act	SR-BI DiI inh	Hep lipid drop	SMARCA2 conf	GAL4-VP16 Luc
CN(C)c1ccc(-c2noc(C3CCN(S(=O)(=O)c4cccc(C(=O)O)c4)CC3)n2)cc1	104	9.7*	-1	8	-8	/	4	-2
CCC(C)C(=O)N1CCc2cc(-c3csc(N)n3)ccc21 (stereo unspecified)	99	1	-15	-54	54	/	/	/
CC(CCN1CCC(C(O)(c2ccccc2)c2ccccc2)CC1)Oc1cccc(Cl)c1 (stereo unspecified)	/	7	/	/	/	/	/	/
COc1ccc(CN2C(=O)[C@]3(NCCc4c3[nH]c3ccc(OC)cc43)c3cc(F)ccc32)cc1	/	-1	/	/	/	/	/	/
COc1ccc(C(C(=O)N(C)C2CCCC2)N(Cc2ccc(F)cc2)C(=O)c2ccc3ccccc3c2)cc1OC (stereo unspecified)	/	-5	/	/	/	/	/	/
Cc1ccsc1/C=C1/SC(N2CC(C)OC(C)C2)=NC1=O (stereo unspecified)	118	11*	17	-37	37	2	0	1
O=CNc1cc(-c2cccc(F)c2)cn2c(-c3ccc(F)c(Cl)c3)cnc12	/	3	/	/	/	/	/	/
COC(=O)c1cc(-c2cccc3c2sc2ccccc23)c(=O)n2c1CCC2	/	-3	/	/	/	/	/	/
COc1ccc(-c2cn3c(C)c(C(=O)Nc4cccc(NC(C)=O)c4)sc3n2)cc1	92	2	12	-57	57	/	/	/
Cc1ccc2nc(-c3ccc(NC(=S)NC4CC(C)(C)NC(C)(C)C4)cc3)sc2c1	87	13*	9	-2	2	30	-8	16*
COC(=O)[C@]12C[C@H](CC(=O)N3CCSCC3)C(=O)N(Cc3ccco3)C1=C[C@H](C(C)C)O[C@@H]2C1CC1	/	1	/	/	/	/	/	/
COc1ccc(C(=O)Nc2nnc(SCC(=O)NC3CC3)s2)cc1	91	8.2*	16	/	/	0	7	13*
CN[C@H]1C[C@H]2c3[nH]c4c(-c5ccc6c(c5)OCO6)cccc4c3CCN2C(=O)[C@H]1[C@H](C)O	/	4	/	/	/	/	/	/
CCc1nnc(NC(=O)C2CCCN2C(=O)Nc2ccccc2OC)s1 (stereo unspecified)	104	8.8*	-7	13	-13	5	1	3
Nc1nc(SCC(=O)Nc2ncc(Cl)cc2Cl)n[nH]1	75	-1	1	5	-5	/	/	/
Cc1cc(C)n(C(=O)c2ccc(C)o2)n1	97	8.7*	1	-10	10	-2	0	0
COc1ccnc(Oc2ccc3ccccc3c2)c1C#N	106	14*	4	-26	26	/	6	7.9*
CCN(CC)C(=O)CSc1nc(-c2cccs2)cc(-c2cccs2)c1C#N	90	2	10	-43	43	2	/	/
COc1ccccc1CNC(=O)Cc1ccccc1	114	9.5*	6	-2	2	/	3	5
